This is a sample that favours compounds with a hit; in the whole collection about 2.8% have one here.
Wee1 stabilizer: blocks degradation of human Wee1 kinase. P30291. HeLa Luc-Wee1K328M stability, luciferase luminescence; 100% = proteasome inhibitor MG132 effect. reporter increase, % at 5 µM. actives 1.2% (n = 220,000). AID 1321;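 active means activation above the mean of all tested compounds plus 3 SD, set per screening run, cut at about 8.8% in these data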;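 further: cells exposed to compound for 20 h before luminescence read; 0% = DMSO alone and 100% = MG132 at 30 µM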
RBBP9 inhibitor: human RBBP9 hydrolase inhibition | actives 0.2% (n = 220,000) | O75884 | recombinant RBBP9, FP-Rh probe fluorescence polarization | inhibition, % at 7.94 µM | AID 1515;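 active means inhibition above the campaign mean of all tested compounds plus 3 SD, cut at about 14% in these data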;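 further: plate controls were DMSO wells with RBBP9 for no effect and wells lacking RBBP9 protein for full effect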
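Assay system: recombinant human RBBP9; Reagent: Serine-hydrolase probe FP-Rh, 375 nM pre-mixing; Doses: 7.94 µM single dose, 0.794% DMSO; Incubation: 30 min then 45 min, 25 °C; Detection: fluorescence polarization (mP), excitation 525 nm, emission 598 nm; Evaluation: percent inhibition from mP, scaled between DMSO and no-protein wells.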
eIF4E-4G inh: inhibitors of eIF4E and eIF4G interaction in translation initiation; P63073+Q04637; TR-FRET eIF4E-eIF4GI(517-606) binding, 2 h; inhibition, % at 21.7 µM; actives 0.37% (n = 220,000);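 further: 0% = full FRET control wells and 100% = background wells lacking eIF4GI fragment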
p47phox inh: blocks human p47phox regulatory protein of NADPH oxidases | inhibition, % at 24.7 µM | P14598 | actives 0.53% (n = 220,000) | p47phox/p22phox peptide binding, fluorescence polarization, 2 h;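 further: 0% = p47phox with labelled peptide and 100% = labelled peptide alone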
Target sequence (P14598 whole entry, looked up): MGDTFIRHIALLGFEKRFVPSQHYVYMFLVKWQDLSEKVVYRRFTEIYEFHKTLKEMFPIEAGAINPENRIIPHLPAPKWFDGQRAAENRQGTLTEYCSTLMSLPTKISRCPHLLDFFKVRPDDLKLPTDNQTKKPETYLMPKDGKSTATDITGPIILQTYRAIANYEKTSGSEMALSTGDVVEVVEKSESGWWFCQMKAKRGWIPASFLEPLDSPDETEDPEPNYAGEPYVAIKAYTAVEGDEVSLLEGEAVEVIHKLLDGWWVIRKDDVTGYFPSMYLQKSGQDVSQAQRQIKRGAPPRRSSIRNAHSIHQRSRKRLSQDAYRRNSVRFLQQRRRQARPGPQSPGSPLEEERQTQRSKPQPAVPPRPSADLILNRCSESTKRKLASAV
14-3-3 Bad PPI: disrupts binding of bovine 14-3-3 zeta to phospho-Bad peptide. inhibition, % at 21.7 µM. P63103. AID 781. actives 0.71% (n = 220,000). TR-FRET 14-3-3zeta/Dy647-pBad peptide displacement, 1 h;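 active means inhibition above about 70%, limit read from the data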;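 further: 0% = full 14-3-3 plus peptide FRET controls and 100% = background without 14-3-3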
Active calls of the source: *; · = no result given; + = active, no number; [ ] = another dose, or the depositor's remark.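 How the source made its calls, unless noted: active means inhibition above about 30% (limit read from the data); inactive means the rest.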

SMILES	Wee1 stabilizer	RBBP9 inhibitor	eIF4E-4G inh	p47phox inh	14-3-3 Bad PPI
CCN(CC)S(=O)(=O)c1ccc(/C=C/C(=O)Nc2cccc(F)c2)cc1	7	-23	1	-16	-8
O=C(NCc1cccc(Cl)c1)c1ccc(-c2csnn2)cc1	-3	-1	3	116*	-6
O=C(O)c1cccc(-n2cccc2/C=C2/NC(=O)N(c3cccc(Cl)c3)C2=O)c1	3	-2	14	-27	54
CCN(CC)Cc1cc(O)c(CN(CC)CC)cc1O	-2	-6	23	46*	17
CCOc1ccc(N2C(=O)CN(O)C=C3N=c4ccccc4=C32)cc1	-2	12	2	·	2
CC(C)OCCCNC(=O)CN1C(=O)/C(=C/c2ccccc2)Sc2ccccc21	-3	-9	3	-5	3
C=C(C)CNC(=S)N/N=C/c1ccc([N+](=O)[O-])cc1	1	-6	0	-6	-3
CN(C)c1ccc2nc3ccc(=[N+](C)C)cc-3sc2c1	-2	7	-36	+	-145
O=C(Nc1ccc2nc(-c3ccccn3)[nH]c2c1)C1CCCCC1	1	-5	-8	40*	-3
Cc1c(C(=O)N2CCCC2)sc(NC(=O)c2ccccc2)c1C#N	-2	-6	0	-27	78*[fluorescence artefact?]
Cc1ccc(C(=O)CN(Cc2ccccc2)C2=NCCS2)cc1	10*	4	1	-6	6
CC(=O)Nc1cc(C(=O)N2CCc3ccccc3C2)ccc1Sc1ccc(F)cc1	3	-7	-1	-18	-18
CCOC(=O)N1CCN(C(=O)CSCC(=O)Nc2nc(-c3ccc(-c4ccccc4)cc3)cs2)CC1	-2	-7	-3	62*	16
CC(C)[C@H](NC(=O)C1(c2ccccc2)CCN(C(=O)OC(C)(C)C)CC1)C(=O)O	1	3	-5	58*	-1
Cn1nnnc1SCCNCc1ccccc1OCc1ccc(F)cc1	0	-3	1	-5	2
Cc1[nH]n(-c2ccccc2)c(=S)c1C=Nc1cccc([N+](=O)[O-])c1	-2	-10	55*	89*	-16
Cc1cc(NS(=O)(=O)c2ccc(NC(=O)Nc3cccc(Cl)c3)cc2)no1	-2	-1	-1	-34	-7
Cn1c2ccccc2n2c(=O)c(=O)n(CC(=O)c3ccc(Cl)cc3)nc12	2	-1	-3	-6	-8
CN(C)C(CNC(=S)Nc1ccc(F)cc1)c1cccnc1 (stereo unspecified)	10*	-4	1	2	-3
CC(/C=N\NC(=O)CN1CCN(S(=O)(=O)c2ccc(C)cc2)CC1)=C\c1ccccc1	3	-12	33*[fluorescence artefact?]	-10	80*[fluorescence artefact?]
COc1ccccc1NC(=O)c1c(N=Cc2c(O)ccc3ccccc23)cnn1C	9.0*	-2	-3	-20	-2
COc1ccc2nc(/N=C\N(C)C)sc2c1	1	0	3	-8	47
O=c1c2ccccc2nc2c3ccccc3c(NCCN3CCOCC3)nn12	1	-7	1	-13	5
N#CCC(=O)N/N=C/c1cc(-c2ccccc2)n(-c2ccc(Cl)cc2)c1-c1ccccc1	5	-9	3	-11	-13
COc1cccc2sc(Nc3nc(-c4ccncc4)cs3)nc12	9	-3	6	·	54
SMILES	Wee1 stabilizer	RBBP9 inhibitor	eIF4E-4G inh	p47phox inh	14-3-3 Bad PPI
CCCCNC(=O)N(O)C1N(CCCC)C(=O)N(CC(=O)OC)C1(C)C (stereo unspecified)	0	0	4	16	-12
Cc1ccc(NC(=O)CSc2ncn[nH]2)cc1S(=O)(=O)N1CCOCC1	-2	-1	1	1	-3
COc1ccc2[nH]c3c(=O)n(Cc4ccc(C(=O)NCC5CCCO5)cc4)c(=S)[nH]c3c2c1 (stereo unspecified)	5	-4	18	-1	-2
COc1cc(N2C(=O)C=CC2=O)c(OC)cc1Cl	-2	-4	3	0	4
CC(NC(=O)C(=O)NCCC1=CCCCC1)c1ccccc1 (stereo unspecified)	8.8*	-4	0	-9	-6
COC(=O)CNC(=O)c1sc2ncn(CC(=O)Nc3ccc(C)c(Cl)c3)c(=O)c2c1C	-2	-10	-1	-15	-12
Cc1nc2ccccc2c2c1C(=O)N(c1cccc(C(=O)O)c1)C2=O	-3	-9	-3	-3	-1

Bioassay records: PubChem, several laboratories
